Test [1] deals with Streptococcus pyogenes. Put plainly: The compound was tested in vitro for antibiotic activity against Streptococcus pyogenes 930.
Test [2] deals with Acinetobacter. The test is described as follows: Compound was tested in vitro for antibiotic activity against the bacteria Acinetobacter sp. CMX669. The test is classed as functional. An outline of the steps: (§1)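 Overnight cultures were grown in brain-heart infusion broth at 36 °C. The compound was diluted twofold in brain-heart infusion agar over a range of 200 to 0.005 µg/mL (final). Each plate received about 10⁴ organisms and was incubated at 36 °C for 18 h. The MIC was taken as the lowest concentration giving no visible growth.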

The subject of test [3] is Escherichia coli. The test is described as follows: Compound was tested in vitro for antibiotic activity against the bacteria Escherichia coli juhl. The test is classed as functional. An outline of the steps: as §1
Test [4] has as its system Klebsiella aerogenes. Put plainly: Compound was tested in vitro for antibiotic activity against bacteria Enterobacter aerogenes ATCC 13048. In kind it is functional. In outline:
as §1

The subject of test [5] is Klebsiella pneumoniae. Put plainly: Compound was tested in vitro for antibiotic activity against the bacteria Klebsiella pneumoniae 8045. The test is classed as functional. In outline: as §1
Test [6] deals with Pseudomonas aeruginosa. The test is described as follows: Compound was tested in vitro for antibiotic activity against the bacteria Pseudomonas aeruginosa 5007. The test is classed as functional. An outline of the steps:
as §1

Test [7] has as its system Pseudomonas aeruginosa. Put plainly: Compound was tested in vitro for antibiotic activity against the bacteria Pseudomonas aeruginosa K799/WT. The test is classed as functional. An outline of the steps: as §1
Test [8] relates to Staphylococcus epidermidis. The test is described as follows: The compound was tested in vitro for antibiotic activity against Staphylococcus epidermidis 3519. The test is classed as functional. An outline of the steps: as §1
Test [9] relates to Staphylococcus aureus. Put plainly: The compound was tested in vitro for antibiotic activity against Staphylococcus aureus 686B. The test is classed as functional. In outline: as §1
Test [10] concerns Staphylococcus aureus. The test is described as follows: The compound was tested in vitro for antibiotic activity against Staphylococcus aureus ATCC 6538P. The test is classed as functional. An outline of the steps: as §1
Test [11] deals with Enterococcus faecium. Put plainly: The compound was tested in vitro for antibiotic activity against […] ATCC 8043. In kind it is functional. In outline:
as §1

SMILES strings stand for the structures. Converted amounts (≈) assume the structure as drawn.

What is called MIC is the smallest concentration in the dilution series that meets the test's criterion for growth inhibition.

Consider `CN1CCN(c2cc3c(cc2F)c(=O)c(C(=O)O)cn3-c2ccccc2)CC1`, for which, in test [1], 3.1 µg/mL (≈ 8.13 µM) was the least that counted as inhibitory (MIC).
On to `CCC(=O)N1CCN(c2cc3c(cc2F)c(=O)c(C(=O)O)c2sc4ccccc4n23)CC1`, for which the MIC in test [2] is 0.1 µg/mL (≈ 0.221 µM); in test [3], 6.2 µg/mL (≈ 13.7 µM); in [4], 12.5 µg/mL (≈ 27.6 µM); in test [5], 1.56 µg/mL (≈ 3.44 µM); in test [6] it was over 100 µg/mL; in [7], over 100 µg/mL. For the same molecule, the minimal inhibitory concentration (MIC) in test [8] turned out to be 0.39 µg/mL (≈ 0.86 µM); in test [9], 0.39 µg/mL (≈ 0.86 µM); in test [10], 0.39 µg/mL (≈ 0.86 µM); in test [11] it was 6.2 µg/mL (≈ 13.7 µM); in test [1] it was 3.1 µg/mL (≈ 6.84 µM).
For `Cc1ccccc1-n1cc(C(=O)O)c(=O)c2cc(F)c(N3CCN(C)CC3)cc21`, it took 50 µg/mL (≈ 126 µM) to inhibit growth in test [1] (MIC).
For `O=C(O)c1cn(-c2ccccc2)c2cc(N3CCNCC3)c(F)cc2c1=O`, the minimum inhibitory concentration (MIC) in [8] came to 0.78 µg/mL (≈ 2.12 µM); in test [1] it was 1.56 µg/mL (≈ 4.25 µM).
As to `O=C(O)c1c(=O)c2cc(F)c(N3CCNCC3)cc2n2c1sc1ccccc12`, the minimal inhibitory concentration (MIC) stood at 0.39 µg/mL (≈ 0.981 µM) in test [2]; 0.2 µg/mL (≈ 0.503 µM) in test [3]; 0.78 µg/mL (≈ 1.96 µM) in [4]; 0.2 µg/mL (≈ 0.503 µM) in test [5]; 1.56 µg/mL (≈ 3.93 µM) in test [6]; 1.56 µg/mL (≈ 3.93 µM) in test [7]. Besides, the MIC was determined as 0.39 µg/mL (≈ 0.981 µM) in test [8]; 0.39 µg/mL (≈ 0.981 µM) in test [9]; 0.39 µg/mL (≈ 0.981 µM) in [10]; 0.78 µg/mL (≈ 1.96 µM) in test [11]; 0.78 µg/mL (≈ 1.96 µM) in test [1].
In the case of `CC(=O)N1CCN(c2cc3c(cc2F)c(=O)c(C(=O)O)c2sc4ccccc4n23)CC1`, the minimum inhibitory concentration (MIC) in [2] was 6.2 µg/mL (≈ 14.1 µM); in test [3], 6.2 µg/mL (≈ 14.1 µM); in [4], over 100 µg/mL; in test [5] it was 1.56 µg/mL (≈ 3.55 µM); in test [6] it was over 100 µg/mL; in test [7] it was over 100 µg/mL. For the same molecule, the MIC is 0.39 µg/mL (≈ 0.887 µM) in test [8]; 0.2 µg/mL (≈ 0.455 µM) in test [9]; 0.2 µg/mL (≈ 0.455 µM) in [10]; 6.2 µg/mL (≈ 14.1 µM) in test [11]; 3.1 µg/mL (≈ 7.05 µM) in test [1].
As to `CN1CCN(c2cc3c(cc2F)c(=O)c(C(=O)O)c2sc4ccccc4n23)CC1`, the MIC was 0.39 µg/mL (≈ 0.948 µM) in [2]; 0.78 µg/mL (≈ 1.9 µM) in test [3]; 1.56 µg/mL (≈ 3.79 µM) in [4]; 0.39 µg/mL (≈ 0.948 µM) in test [5]; 6.2 µg/mL (≈ 15.1 µM) in test [6]; 6.2 µg/mL (≈ 15.1 µM) in [7]. Further, the MIC in test [8] came out at 0.78 µg/mL (≈ 1.9 µM); in test [9], 0.39 µg/mL (≈ 0.948 µM); in [10], 0.39 µg/mL (≈ 0.948 µM); in test [11], 1.56 µg/mL (≈ 3.79 µM); in test [1], 1.56 µg/mL (≈ 3.79 µM).
`Cc1cccc(C)c1-n1cc(C(=O)O)c(=O)c2cc(F)c(N3CCN(C)CC3)cc21`: the MIC in test [1] was over 100 µg/mL.
`CCn1cc(C(=O)O)c(=O)c2cc(F)c(N3CCNCC3)cc21` [NORFLOXACIN] displayed an MIC in test [1] of 3.1 µg/mL (≈ 9.71 µM).

Source of the values: ChEMBL document CHEMBL1123550, “Synthesis and biological activity of benzothiazolo[3,2-a]quinolone antibacterial agents” (1986).
